Measurements collected from several papers.
Compare with care: the assays were run in different laboratories.
PLEKHA3: PLEKHA3 (Homo sapiens, UniProt Q9HB20)
Fibroblast growth factor 14: Fibroblast growth factor 14 (Homo sapiens, UniProt Q92915)
MAPK14: Mitogen-activated protein kinase 14 (MAPK14, Homo sapiens, UniProt Q16539)
ADRA2C: Alpha-2C adrenergic receptor (ADRA2C, Homo sapiens, UniProt P18825)

| Structure (SMILES) | target | effect on | mode | method | endpoint | value |
| --- | --- | --- | --- | --- | --- | --- |
| C[C@H](Cc1ccc(O)c(O)c1)[C@@H](C)Cc1ccc(O)c(O)c1 | pyrD (Pseudomonas aeruginosa, UniProt Q9HZF8) | binding | – | ITC | Kd | 7500 nM |
| CCOc1ccc(C(=O)CC(SCc2ccc(Cl)cc2)C(=O)OC)cc1 (stereo not drawn) | PLEKHA3 | ligand displacement | – | FP | Ki | 17300 nM |
| CC(=O)Nc1ccc(S(=O)(=O)N2CCN(CC(O)COc3ccc4ccccc4c3)CC2)cc1 (stereo not drawn) | Fibroblast growth factor 14 | binding | – | SPR | Kd | 8530 nM |
| c1ccc(-c2n[nH]cc2-c2ccncc2)nc1 | MAPK14 | enzyme activity | inhibitor | ADP detection | IC50 | 4500 nM |
| CC(C)=CC[C@@H](O)C1=CC(=O)c2c(O)ccc(O)c2C1=O | Interleukin-6 (IL6, Homo sapiens, UniProt P05231) | binding | – | BLI | Kd | 910 nM |
| Cc1cc(Oc2ncccc2CN2CCN(c3cccc4ccccc34)CC2)ccc1-c1c(C)c(=O)[nH]c(=O)n1C | ADRA2C | ligand displacement | – | radioligand | Ki | 14.3 nM |
| CCOc1ccc(C(=O)CC(SCc2ccc(OC)cc2)C(=O)O)cc1 (stereo not drawn) | PLEKHA3 | ligand displacement | – | FP | Ki | 27000 nM |
| Cc1cc(Oc2ncccc2CN2CCN(C(c3ccccc3)c3ccccc3)CC2)ccc1-c1c(C)c(=O)[nH]c(=O)n1C | ADRA2C | ligand displacement | – | radioligand | Ki | 137 nM |
| Cc1cccc(NC(=O)Cn2cc(CO)c3ccccc32)c1 | Fibroblast growth factor 14 | binding | – | SPR | Kd | 1900 nM |
| Cc1cc(Oc2ncccc2CN2CCN(c3ccccc3C#N)CC2)ccc1-c1c(C)c(=O)[nH]c(=O)n1C | ADRA2C | ligand displacement | – | radioligand | Ki | 56.3 nM |
| CCOc1ccc(C(=O)CC(SCc2ccc(F)cc2)C(=O)O)cc1 (stereo not drawn) | PLEKHA3 | ligand displacement | – | FP | Ki | 13800 nM |
| Cc1cc(Oc2ncccc2CN2CCN(Cc3ccc(F)cc3)CC2)ccc1-c1c(C)c(=O)[nH]c(=O)n1C | ADRA2C | ligand displacement | – | radioligand | Ki | 206 nM |
| c1coc(-c2n[nH]cc2-c2ccnc3ccccc23)c1 | MAPK14 | enzyme activity | inhibitor | ADP detection | IC50 | 1800 nM |
| Cc1cc(Oc2ncccc2CN2CCN(c3ccc([N+](=O)[O-])cc3C(F)(F)F)CC2)ccc1-c1c(C)c(=O)[nH]c(=O)n1C | ADRA2C | ligand displacement | – | radioligand | Ki | 401 nM |
| COc1ccc(C(=O)CC(SCc2ccc(Cl)cc2)C(=O)O)cc1 (stereo not drawn) | PLEKHA3 | ligand displacement | – | FP | Ki | 13200 nM |
